Experimental data reported in the RNAGym collection of RNA variant scans (doi:10.1126/science.aae0568).
Variants at the floor of the assay were thinned out.

B1: tRNA (parent)
chain: GUUCCGUUGGCGUAAUGGUAACGCGUCUCCCUCCUAAGGAGAAGACUGCGGGUUCGAGUCCCGUACGGAACG

Variants of: B1
Test: yeast fitness relative to wild type (ratio to wild type); higher = fitter; tRNA-Arg(CCU), competitive growth, 37 C, YPD
Method in brief: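 Genotype frequency changes were the basis for Darwinian fitness relative to wild type. The frequencies came from 100-nucleotide paired-end sequencing of gene amplicons from the start population and each end population of pooled yeast strains with tRNA-Arg(CCU) gene variants at the native locus. Competition ran in YPD at 37°C for 24 hours in six replicates, genotypes needed ≥ 100 starting reads, and estimates < 0.5 were set to 0.5.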

Variant	yeast fitness
G10A U26C G56A	0.542
G10A U26G	0.681
G10A U28A A42U	≤ 0.5
G10A U28A U59A	≤ 0.5
G10A U32A	0.601
G10A U32A C49U	0.577
G10A U32C	0.786
G10A U32C A57G	≤ 0.5
G10A U35A G63C	≤ 0.5
G10A U35G A37U	0.551
G10A U35G A43G C46U	0.587
G10A U47G A65C	≤ 0.5
G10A U53C	0.608
G10A U54C G68A A70G	≤ 0.5
G10A U54G	≤ 0.5
G10A U59C	0.721
G10A U64A	0.73
G10C	0.661
G10C A14C A21U C31U	0.773
G10C A14C C27A C29G A57C A65U	≤ 0.5
G10C A14C C60A	≤ 0.5
G10C A14C C61A G67A A69C	≤ 0.5
G10C A14C C61U	≤ 0.5
G10C A14C C62U	0.537

Variant	yeast fitness
G10C A14C G23U C31A C33G	0.512
G10C A14C G58A	≤ 0.5
G10C A14G	0.569
G10C A14G U26A C49U A65U	≤ 0.5
G10C A14U	0.546
G10C A14U C62U	0.51
G10C A14U C66U	≤ 0.5
G10C A14U G51A C62U	≤ 0.5
G10C A14U U19A C22U A36G	≤ 0.5
G10C A14U U19A C22U C62A	≤ 0.5
G10C A14U U32C C62U	≤ 0.5
G10C A15C C24U U54C C60A C62A	0.585
G10C A15G C27G	0.695
G10C A15G G18A U35A G44A	≤ 0.5
G10C A15G U35A G44A A69C	≤ 0.5
G10C A15U C29G C46U G51C A65G	≤ 0.5
G10C A15U C29G C46U G51C C61G	≤ 0.5
G10C A15U C33A A36U C62U	≤ 0.5
G10C A20G	0.775
G10C A20G A43G C46U	≤ 0.5
G10C A20G C24U G38C G56C	0.561
G10C A20G C24U G38C U53G	≤ 0.5
G10C A20U A42G C60G	≤ 0.5
G10C A20U C27U C29U A40U C66U	≤ 0.5

Variant	yeast fitness
G10C A21C C22G A36G A57C	≤ 0.5
G10C A21C C30G U32C C60U G67C	0.54
G10C A21C C30U G41C	≤ 0.5
G10C A21C C66G	≤ 0.5
G10C A21G	0.633
G10C A21G C29A A43U C55A	0.651
G10C A21G C55G A57G C60A	≤ 0.5
G10C A21G G56U C66A	0.727
G10C A36C	0.712
G10C A36C C55G	≤ 0.5
G10C A36C G48A C62U	0.555
G10C A36G C49U	0.551
G10C A36G G41A	≤ 0.5
G10C A36U A42G G56A U59G	≤ 0.5
G10C A36U A69U	≤ 0.5
G10C A36U C60G	≤ 0.5
G10C A36U U53A C60A	0.548
G10C A36U U64C C66U A70C	≤ 0.5
G10C A37C C60G	≤ 0.5
G10C A37G	0.656
G10C A37G C49U G52A C55G C66A	≤ 0.5
G10C A37U G52A	≤ 0.5
G10C A37U G52A C66U	≤ 0.5
G10C A40G	0.588

Variant	yeast fitness
G10C A42C A43G	≤ 0.5
G10C A42G	0.57
G10C A42U C61U C62U	≤ 0.5
G10C A43C C49U	≤ 0.5
G10C A43G	0.739
G10C A43U C46G	≤ 0.5
G10C A45G C61A A70G	≤ 0.5
G10C A45U	0.778
G10C A45U C49G	0.583
G10C A45U C61G	≤ 0.5
G10C A45U G48C	0.53
G10C A57C	≤ 0.5
G10C A57C U64A	≤ 0.5
G10C A57G A69U	0.559
G10C A65C	0.76
G10C A65G	0.719
G10C A65U	0.767
G10C A69C	0.785
G10C A69G	0.51
G10C A70G	0.644
G10C A70U	0.75
G10C C11A A37C C49G G68C A69G	≤ 0.5
G10C C11A C49G C55A	≤ 0.5
G10C C11G	0.682

Variant	yeast fitness
G10C C11U A20C A57U	≤ 0.5
G10C C11U G25C C30G G67C	0.511
G10C C11U U26A C49U A65U	≤ 0.5
G10C C22A C24G A36G G48A G50C	≤ 0.5
G10C C22A C24G U26C U53A	≤ 0.5
G10C C22A C24G U53A	0.547
G10C C22A G56C A65G	≤ 0.5
G10C C22G C29G C46U A65C	≤ 0.5
G10C C22G C33U A36C A40U	≤ 0.5
G10C C22U A70G	0.513
G10C C22U C61U	0.518
G10C C22U G44C	≤ 0.5
G10C C22U U26A C49U A65U	≤ 0.5
G10C C22U U59G C60U	≤ 0.5
G10C C24A C33G A40G A42G	≤ 0.5
G10C C24A G51A A65G A70C	0.55
G10C C24G C34G U54G A70U	0.703
G10C C24G G50A	≤ 0.5
G10C C24G U28C A37G U47A	≤ 0.5
G10C C24U	0.716
G10C C24U C29A A45U C46G U47A G50A U64G	0.575
G10C C24U C29G A45U C46G U47A G50A U64G	0.536
G10C C24U C34U A36U C46A A69C	≤ 0.5
G10C C24U C46U U64C	≤ 0.5

Variant	yeast fitness
G10C C24U G52A G56A	≤ 0.5
G10C C24U G68C	≤ 0.5
G10C C27A A42U C62G	0.556
G10C C27A C34A A40G C60U A65U	≤ 0.5
G10C C27A C61U	≤ 0.5
G10C C27G A42C C49A	≤ 0.5
G10C C27G A42C C49A A69C	≤ 0.5
G10C C27G C30G G48C A65C	≤ 0.5
G10C C27U	0.679
G10C C27U A36C C61U A65G	≤ 0.5
G10C C27U A40U A45U	≤ 0.5
G10C C27U A40U A45U G48A C55U C66U	0.591
G10C C27U A43G C46G A69C	≤ 0.5
G10C C27U G38A C46G G63A	≤ 0.5
G10C C27U G63C	≤ 0.5
G10C C27U U47G	0.632
G10C C29A C33A G52A	0.57
G10C C29G	≤ 0.5
G10C C29G A37G	≤ 0.5
G10C C29G A40G	≤ 0.5
G10C C29G A40U C49G	≤ 0.5
G10C C29G A42U	0.554
G10C C29G A65C	≤ 0.5
G10C C29G G44C C49A U64C	≤ 0.5

Variant	yeast fitness
G10C C29G U32G	≤ 0.5
G10C C29G U53A	≤ 0.5
G10C C29U A40U A65U	≤ 0.5
G10C C29U C31U A65U	≤ 0.5
G10C C29U G56A C61U	≤ 0.5
G10C C30A C66A	≤ 0.5
G10C C30A C66U	≤ 0.5
G10C C30G A65C G68C	≤ 0.5
G10C C30G C49G	≤ 0.5
G10C C30G C55A	≤ 0.5
G10C C30G C60A	≤ 0.5
G10C C30U U54A	≤ 0.5
G10C C31A A37U G63A A65G	≤ 0.5
G10C C31A U32C G39A G52C	≤ 0.5
G10C C31A U35C A45U	≤ 0.5
G10C C31G C33U	0.698
G10C C31G C33U C60U	≤ 0.5
G10C C31G C49U	≤ 0.5
G10C C31U	0.78
G10C C33A A36U U53A U54A	≤ 0.5
G10C C33A A45C	0.551
G10C C33A C62A	0.652
G10C C33A G48A	≤ 0.5
